# How the values were obtained:
# [1] = system: Pseudomonas aeruginosa; assay: Antimicrobial activity against Pseudomonas aeruginosa PAO1 PvdA deletion mutant after 24 hrs by microplate reader analysis in presence of 200 uM FeCl3; assay type: functional, organism-based
# Outline: (§1)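 Overnight LB cultures were diluted to OD600 0.5 in PMH-D medium. Cells were added to PMH-D containing FeCl3, either 5 µM (iron-limited) or 200 µM (iron-rich), with inhibitor at 0–5 mM (DMSO vehicle). Plates were shaken at 37 °C for 24 h. Cells were then pelleted, the medium was removed, and cells were resuspended in LB. A600 was read. Growth was normalized to no-inhibitor cultures to give EC50.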
# [2] = system: Pseudomonas aeruginosa; assay: Antimicrobial activity against Pseudomonas aeruginosa PAO1 PchE deletion mutant after 24 hrs by microplate reader analysis in presence of 200 uM FeCl3; assay type: functional, organism-based; outline: as §1
# [3] = Inhibition of Pseudomonas aeruginosa PAO1 PchB expressed in Escherichia coli BL21(DE3) using isochorismate as substrate assessed as salicylate production by fluorescence spectrometry
# Outline: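 Untagged PchB at 50 nM in 50 mM potassium phosphate pH 8. […] Initial velocities at 25 °C were taken from salicylate fluorescence (ex 310/em 430 nm) over 120 s of the linear phase. IC50 came from dose-response percent inhibition.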
# [4] = Competitive inhibition of Pseudomonas aeruginosa PAO1 PchB expressed in Escherichia coli BL21(DE3) using isochorismate as substrate
# Outline: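 Untagged PchB at 50 nM final, in 50 mM potassium phosphate pH 8 (plus 1 mM TCEP for stopped-flow runs), at 25 °C. Isochorismate was varied up to 75 µM and inhibitor up to 1.5 µM. Salicylate formation was followed by fluorescence (excitation 310 nm; emission 430 nm or 360 nm cutoff) as linear initial velocities, over 120 s on a cuvette fluorimeter or 30 s by stopped-flow.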
# [5] = system: Pseudomonas aeruginosa; assay: Antimicrobial activity against Pseudomonas aeruginosa PAO1 PchE deletion mutant after 24 hrs by microplate reader analysis in presence of 5 uM FeCl3; assay type: functional, organism-based; conditions: PAO1, 24 h; outline: as §1
# [6] = system: Pseudomonas aeruginosa; assay: Antimicrobial activity against wild-type Pseudomonas aeruginosa PAO1 after 24 hrs by microplate reader analysis in presence of 200 uM FeCl3; assay type: functional, organism-based; outline: as §1
# [7] = system: Pseudomonas aeruginosa; assay: Antimicrobial activity against wild-type Pseudomonas aeruginosa PAO1 after 24 hrs by microplate reader analysis in presence of 5 uM FeCl3; assay type: functional, organism-based; conditions: PAO1, 24 h; outline: as §1
# [8] = Inhibition of Pseudomonas aeruginosa PAO1 PchB expressed in Escherichia coli BL21(DE3) using isochorismate as substrate assessed as pyruvate production after 10 mins by microplate reader analysis
# Outline: (§2)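 Pyruvate output at 25 °C, with PchB at 50 nM in 50 mM potassium phosphate pH 8 started with isochorismate, or Irp9 at 200 nM started with chorismate. Substrate was above the 10 µM Km and inhibitor was varied. Samples taken at 2-min points were quenched in 0.25 g/L DNPH in 1 M HCl and held 10 min at 37 °C. NaOH was added and A515 read, converted to pyruvate by standard curve. Runs were in triplicate, giving IC50.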
# [9] = system: Yersinia enterocolitica; assay: Antimicrobial activity against Yersinia enterocolitica ATCC 9610 after 24 hrs by microplate reader analysis in presence of 5 uM FeCl3; assay type: functional, organism-based; conditions: ATCC 9610, 24 h; outline: as §1
# [10] = molecular target: T1, Salicylate synthetase, Irp9 (Yersinia enterocolitica, UniProt Q9X9I8); assay: Competitive inhibition of Yersinia enterocolitica Irp9 using chorismate as substrate
# T1 sequence (Q9X9I8 whole entry): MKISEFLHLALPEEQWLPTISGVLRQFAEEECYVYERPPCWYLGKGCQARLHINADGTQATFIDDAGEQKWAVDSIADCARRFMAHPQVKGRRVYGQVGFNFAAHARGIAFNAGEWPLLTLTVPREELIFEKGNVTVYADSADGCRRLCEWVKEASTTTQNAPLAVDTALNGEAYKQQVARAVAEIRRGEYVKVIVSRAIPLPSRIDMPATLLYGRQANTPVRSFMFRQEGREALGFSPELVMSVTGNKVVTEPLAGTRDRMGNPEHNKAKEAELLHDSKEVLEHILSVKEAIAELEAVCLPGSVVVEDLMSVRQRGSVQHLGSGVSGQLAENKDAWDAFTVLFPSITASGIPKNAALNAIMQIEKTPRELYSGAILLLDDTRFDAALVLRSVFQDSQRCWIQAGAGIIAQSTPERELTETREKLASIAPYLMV
# Outline: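 Stopped-flow kinetics at 25 °C in 50 mM Tris pH 7.5, 10 mM MgCl2, 10% glycerol. Final Irp9 was 100 nM, chorismate 0–40 µM and inhibitor 0–10 µM. Enzyme plus inhibitor was mixed with chorismate. Initial velocities came from the rise in salicylate fluorescence (ex 310 nm, 360 nm cutoff filter) over 30 s. Ki and inhibition mode were derived from these rates.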
# [11] = molecular target: T2, Bifunctional chorismate mutase/prephenate dehydratase (Escherichia coli (strain K12), UniProt P0A9J8); assay: Competitive inhibition of Escherichia coli K-12 EcCM expressed in Escherichia coli BL21 Star (DE3) pLysS using chorismate as substrate
# T2 sequence (P0A9J8 whole entry): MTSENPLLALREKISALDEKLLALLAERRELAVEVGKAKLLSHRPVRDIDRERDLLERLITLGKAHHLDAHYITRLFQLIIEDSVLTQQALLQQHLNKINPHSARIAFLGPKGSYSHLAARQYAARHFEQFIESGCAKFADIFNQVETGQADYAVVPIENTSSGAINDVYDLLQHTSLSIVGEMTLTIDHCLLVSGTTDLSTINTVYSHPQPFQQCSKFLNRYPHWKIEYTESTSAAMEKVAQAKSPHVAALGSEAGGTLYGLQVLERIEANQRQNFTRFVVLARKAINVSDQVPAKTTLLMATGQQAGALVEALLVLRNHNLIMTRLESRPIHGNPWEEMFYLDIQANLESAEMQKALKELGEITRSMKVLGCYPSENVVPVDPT
# Outline: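 N-terminally His-tagged chorismate mutase domain of pheA, purified by Ni-chelate and size-exclusion chromatography. Enzyme with inhibitor mixed 1:1 with chorismate. Final concentrations: enzyme 500 nM, chorismate 0–2 mM, inhibitor 0–50 µM. Initial rates read as the 30 s decrease in absorbance at 310 nm, giving Ki and inhibition mode.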
# [12] = system: Pseudomonas aeruginosa; assay: Antimicrobial activity against Pseudomonas aeruginosa PAO1 PvdA deletion mutant after 24 hrs by microplate reader analysis in presence of 5 uM FeCl3; assay type: functional, organism-based; conditions: PAO1, 24 h; outline: as §1
# [13] = molecular target: T2, Bifunctional chorismate mutase/prephenate dehydratase; assay: Inhibition of Escherichia coli K-12 EcCM expressed in Escherichia coli BL21 Star (DE3) pLysS using chorismate as substrate assessed as disappearance of chorismate by stopped-flow analysis
# Outline: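 His-tagged EcCM domain was Ni-affinity and size-exclusion purified. Post-mixing concentrations were 500 nM enzyme, chorismate at Km (600 µM) and inhibitor 0–500 µM. Rate was the A310 decrease over 30 s, in triplicate, giving IC50.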
# [14] = Inhibition of Pseudomonas aeruginosa PAO1 PchB
# [15] = molecular target: T1, Salicylate synthetase, Irp9; assay: Inhibition of Yersinia enterocolitica Irp9 using chorismate as substrate assessed as pyruvate production after 10 mins by microplate reader analysis; outline: as §2
# [16] = molecular target: T1, Salicylate synthetase, Irp9; assay: Inhibition of Yersinia enterocolitica Irp9 using chorismate as substrate assessed as salicylate production by fluorescence spectrometry
# Outline: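 Irp9 at 100 nM in 50 mM Tris-HCl pH 7.5, 10 mM MgCl2, 10% glycerol. Reaction was started with chorismate, with inhibitor concentration varied. Initial velocities at 25 °C were taken from salicylate fluorescence (ex 310/em 430 nm) over 120 s of the linear phase. IC50 came from the dose-response.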
# [17] = system: Escherichia coli; assay: Ratio of I50 to Km for Escherichia coli Chorismate mutase
# Outline: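 N-His-tagged E. coli chorismate mutase domain (PheA), 500 nM. Chorismate at its Km (600 µM), inhibitor 0–500 µM, all post-mixing. Initial rates from A310 decrease over 30 s, in triplicate. I50 is the concentration giving 50% inhibition at substrate = Km, divided by Km.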
SMILES,IC50 [3] [nM],IC50 [8] [nM],IC50 [13] [µM],IC50 [15],also measured
COC(=O)Oc1c([N+](=O)[O-])cc2oc(=O)sc2c1[N+](=O)[O-],870,530,32,,EC50 [1]: Not Active; EC50 [2]: Not Active; Ki [4]: 350 nM; EC50 [5]: > 5 mM; EC50 [6]: Not Active; EC50 [7]: > 5 mM; EC50 [9]: 2.3 mM; Ki [10]: 800 nM; Ki [11]: 40 µM; EC50 [12]: > 5 mM
O=c1oc2cc(Br)c(O)c(Br)c2s1,10000,10000,120,,
O=P(O)(O)C12CC3CC(CC(C3)C1)C2,,,,,Ki [14]: > 5000 µM
O=C(O)c1cc(S(=O)(=O)Nc2ccccc2C(=O)O)ccc1Br,240,94,200,Not Active,IC50 [16]: Not Active
O=C(O)c1cccc(S(=O)(=O)Nc2ccccc2C(=O)O)c1,250,220,170,Not Active,IC50 [16]: Not Active
COC(=O)Oc1c(Cl)cc2oc(=O)sc2c1[N+](=O)[O-],3300,1800,45,Not Active,
O=C1S/C(=C/c2cc([N+](=O)[O-])cc([N+](=O)[O-])c2O)C(=O)N1c1ccccc1,1400,1400,85,Not Active,
O=C(O)C1CC2(C(=O)O)C=CC(O)C(C2)O1 (configuration not stated),,,,,Ratio [17]: 0.008; Ki [14]: 2 µM
